Experimental data reported in ChEMBL document CHEMBL3853320, “Discovery of Imidazoquinolines as a Novel Class of Potent, Selective, and in Vivo Efficacious Cancer Osaka Thyroid (COT) Kinase Inhibitors” (J Med Chem, 2016).
≈ marks a conversion by molar mass, not a printed value.

What was measured:
[1] = target: T1, Mitogen-activated protein kinase kinase kinase 8 (Homo sapiens, UniProt P41279); test: Inhibition of human COT (66 to 395 residues) expressed in Sf21 cells using 5-Fluo-Ahx-AGAGSGQLIDSNleANSFVGTR-NH2 as substrate after 60 mins by caliper microfluidic mobility shift assay
[2] = Equilibrium solubility of the compound at pH 4 after 16 hrs by mass spectrometric analysis; type: physicochemical; conditions: buffer
[3] = Equilibrium solubility of the compound at pH 6.8 after 16 hrs by mass spectrometric analysis; type: physicochemical; conditions: buffer
[4] = Octanol-water partition coefficient, log P of the compound by shake-flask method; type: physicochemical
[5] = Drug level in bile-duct cannulated Sprague-Dawley rat kidney treated with N-(1-morpholinopropan-2-yl)-6-(8-(thiophen-2-yl)-1H-imidazo[4,5-c][1,7]naphthyridin-1-yl)benzo[d]thiazol-2-amine at 3 mg/kg, iv measured 8 hrs post dose; type: ADME, organism-based; conditions: in vivo
[6] = Drug level in bile-duct cannulated Sprague-Dawley rat bile treated with N-(1-morpholinopropan-2-yl)-6-(8-(thiophen-2-yl)-1H-imidazo[4,5-c][1,7]naphthyridin-1-yl)benzo[d]thiazol-2-amine at 3 mg/kg, iv measured 8 hrs post dose; type: ADME, organism-based; conditions: in vivo
[7] = Drug level in bile-duct cannulated Sprague-Dawley rat urine treated with N-(1-morpholinopropan-2-yl)-6-(8-(thiophen-2-yl)-1H-imidazo[4,5-c][1,7]naphthyridin-1-yl)benzo[d]thiazol-2-amine at 3 mg/kg, iv measured 8 hrs post dose; type: ADME, organism-based; conditions: in vivo
[8] = Drug level in bile-duct cannulated Sprague-Dawley rat liver treated with N-(1-morpholinopropan-2-yl)-6-(8-(thiophen-2-yl)-1H-imidazo[4,5-c][1,7]naphthyridin-1-yl)benzo[d]thiazol-2-amine at 3 mg/kg, iv measured 8 hrs post dose; type: ADME, organism-based; conditions: in vivo
[9] = Inhibition of NFkappaB pathway in LPS-stimulated human PBMC assessed as reduction in p65 phosphorylation incubated for 60 mins followed by LPS stimulation for 12 mins by flow cytometric analysis analysis
Method in brief: (§1)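 Primary human PBMCs were stimulated with LPS. Read-outs were pERK, TNFα release, or p65 phosphorylation, each reported as IC50.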

[10] = target: MAP kinase-interacting serine/threonine-protein kinase 2 (Homo sapiens, UniProt Q9HBH9); test: Inhibition of MKNK2 (unknown origin) after 60 mins in presence of ATP by caliper microfluidic mobility shift assay
[11] = Inhibition of MEK/ERK signaling pathway in EGF-stimulated human A431 cells transfected with COT siRNA assessed as reduction in ERK1/2 phosphorylation incubated for 60 mins followed by stimulation with EGF for 10 mins by Western blot analysis; type: cell-based; conditions: A-431
[12] = target: T1, Mitogen-activated protein kinase kinase kinase 8; test: Inhibition of COT in LPS-stimulated human whole blood assessed as reduction in TNFalpha release incubated for 30 mins followed by stimulation with LPS for 3 hrs by HTRF assay; type: tissue-based
Method in brief: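 Human whole blood was stimulated with LPS, and TNFα release was measured as IC50.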

[13] = Inhibition of MEK/ERK signaling pathway in TNFalpha-stimulated human A431 cells transfected with COT siRNA assessed as reduction in ERK1/2 phosphorylation incubated for 60 mins followed by stimulation with TNFalpha for 10 mins by Western blot analysis; type: cell-based; conditions: A-431
[14] = target: Receptor-type tyrosine-protein kinase FLT3 (Homo sapiens, UniProt P36888, D835Y); test: Inhibition of FLT3 (563 to 993 residues) D835Y mutant (unknown origin) after 60 mins in presence of ATP by caliper microfluidic mobility shift assay
[15] = target: T1, Mitogen-activated protein kinase kinase kinase 8; test: Inhibition of COT in LPS-stimulated human PBMC assessed as reduction in TNFalpha release incubated for 1 hr followed by stimulation with LPS for 4 hrs by HTRF assay; method in brief: as §1
[16] = target: T1, Mitogen-activated protein kinase kinase kinase 8; test: Inhibition of COT in LPS-stimulated human PBMC assessed as reduction in ERK1/2 phosphorylation incubated for 60 mins followed by LPS stimulation for 12 mins by flow cytometric analysis; method in brief: as §1
[17] = Protein binding in human plasma at 5 uM after 4 hrs by rapid equilibrium dialysis method; type: ADME, cell-free; conditions: read-out: PPB (converted)
[18] = Clearance in wild type Sprague-Dawley rat plasma at 1 mg/kg, iv; type: ADME, organism-based
Method in brief: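 Male wild-type Sprague–Dawley rats were given 1 mg/kg intravenously. Clearance was derived from plasma.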

[19] = Metabolic stability in Sprague-Dawley rat liver microsomes assessed as parent compound remaining at 5 uM after 1 hr in presence of NADPH by HPLC/MS analysis; type: ADME; conditions: read-out: Stability
[20] = Metabolic stability in bile-duct cannulated Sprague-Dawley rat assessed as parent compound remaining in blood at 3 mg/kg, iv measured 4 hrs post dose; type: ADME, organism-based; conditions: read-out: Stability
Method in brief: (§2)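 Bile-duct cannulated rats dosed in vivo. Parent and metabolites in each matrix were expressed as relative peak areas of the drug-related components detected, at the stated sampling time or collection period post dose.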

[21] = Metabolic stability in bile-duct cannulated Sprague-Dawley rat assessed as parent compound remaining in blood at 3 mg/kg, iv measured 1 hr post dose; type: ADME, organism-based; conditions: read-out: Stability
[22] = Half life in wild type Sprague-Dawley rat liver microsomes at 5 uM preincubated for 3 mins followed by NADPH addition measured after 1 hr by HPLC/MS analysis; type: ADME
[23] = Metabolic stability in bile-duct cannulated Sprague-Dawley rat assessed as parent compound remaining in bile at 3 mg/kg, iv measured over 8 hrs post dose; type: ADME, organism-based; conditions: read-out: Stability
[24] = Drug excretion in bile-duct cannulated Sprague-Dawley rat urine at 3 mg/kg, iv; type: ADME, organism-based; conditions: read-out: Drug excretion
[25] = Drug excretion in bile-duct cannulated Sprague-Dawley rat bile at 3 mg/kg, iv; type: ADME, organism-based; conditions: read-out: Drug excretion
[26] = Metabolic stability in bile-duct cannulated Sprague-Dawley rat assessed as parent compound remaining in urine at 3 mg/kg, iv measured over 8 hrs post dose; type: ADME, organism-based; conditions: read-out: Stability; method in brief: as §2

T1 sequence (P41279 whole entry, the tested form may be a part): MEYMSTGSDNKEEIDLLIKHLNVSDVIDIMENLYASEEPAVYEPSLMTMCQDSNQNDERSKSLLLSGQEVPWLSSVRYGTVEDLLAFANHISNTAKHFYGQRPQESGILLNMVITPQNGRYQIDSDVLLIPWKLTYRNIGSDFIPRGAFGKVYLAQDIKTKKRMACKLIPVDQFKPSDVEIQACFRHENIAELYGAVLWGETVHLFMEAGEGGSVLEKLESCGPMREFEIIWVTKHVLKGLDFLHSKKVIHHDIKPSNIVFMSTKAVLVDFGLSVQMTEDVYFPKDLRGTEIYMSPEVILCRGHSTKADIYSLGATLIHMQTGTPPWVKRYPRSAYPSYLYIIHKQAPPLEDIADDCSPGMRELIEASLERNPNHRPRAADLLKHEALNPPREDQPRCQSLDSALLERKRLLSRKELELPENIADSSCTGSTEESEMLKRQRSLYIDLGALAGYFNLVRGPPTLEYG
Chain of MAP kinase-interacting serine/threonine-protein kinase 2 (Q9HBH9 whole entry): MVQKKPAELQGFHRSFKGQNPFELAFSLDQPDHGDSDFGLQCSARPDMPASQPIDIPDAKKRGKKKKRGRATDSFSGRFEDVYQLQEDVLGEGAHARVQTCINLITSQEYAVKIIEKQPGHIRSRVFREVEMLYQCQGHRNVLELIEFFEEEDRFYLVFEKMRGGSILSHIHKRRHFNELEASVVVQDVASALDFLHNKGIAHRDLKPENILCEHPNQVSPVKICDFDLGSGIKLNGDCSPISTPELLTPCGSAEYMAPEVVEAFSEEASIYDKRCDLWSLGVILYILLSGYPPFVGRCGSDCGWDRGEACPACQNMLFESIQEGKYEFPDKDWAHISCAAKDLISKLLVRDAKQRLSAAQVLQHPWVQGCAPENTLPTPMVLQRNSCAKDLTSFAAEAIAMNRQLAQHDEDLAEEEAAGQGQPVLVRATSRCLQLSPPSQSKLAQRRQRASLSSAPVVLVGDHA

C1=C(c2cc3c(cn2)ncc2ncn(-c4ccc5nc[nH]c5c4)c23)CCCC1
IC50 [1]: 1.3 µM

c1nc2ccc(-n3cnc4cnc5cnc(-c6cnsc6)cc5c43)cc2[nH]1
IC50 [1]: 0.16 µM

Cc1cccc(-c2cc3c(cn2)ncc2ncn(-c4ccc5nc[nH]c5c4)c23)c1
IC50 [1]: 0.2 µM

c1ccc(-c2cc3c(cn2)ncc2ncn(-c4ccc5ncccc5c4)c23)cc1
IC50 [1]: 0.096 µM
solubility thermodynamic at 16 h [2]: < 4 µM
solubility thermodynamic at 16 h [3]: < 4 µM

c1nc2ccc(-n3cnc4cnc5cnc(-c6cn[nH]c6)cc5c43)cc2[nH]1
IC50 [1]: 0.15 µM

N#CCc1ccc(-n2cnc3cnc4ccc(-c5ccsc5)cc4c32)cc1
IC50 [1]: 2.6 µM
logP [4]: 4.9

CC(CN1CCOCC1)Nc1nc2ccc(-n3cnc4c(=O)[nH]c5cnc(-c6cccs6)cc5c43)cc2s1 (stereo not given)
Drug metabolism [5]: Metabolite_Detected
Drug metabolism [6]: Metabolite_Detected
Drug metabolism [7]: Metabolite_Detected
Drug metabolism [8]: Metabolite_Detected

c1cnc2ccc(-n3cnc4cnc5cnc(-c6ccsc6)cc5c43)cc2c1
IC50 [1]: 0.02 µM
IC50 [9]: > 25 µM
IC50 [10]: < 1.4 µM
IC50 [11]: > 10 µM
solubility thermodynamic at 16 h [2]: 6 µM (≈ 2.28 µg/mL)
IC50 [12]: 1.78 µM
solubility thermodynamic at 16 h [3]: < 4 µM
IC50 [13]: 0.061 µM
IC50 [14]: < 0.34 µM
IC50 [15]: 0.44 µM
IC50 [16]: 0.54 µM
fraction unbound at 4 h, 5 µM [17]: < 0.01
logP [4]: 4.2

C[C@H](CN1CCOCC1)Nc1ccc2cc(-n3cnc4cnc5cnc(-c6ccncc6)cc5c43)ccc2n1
IC50 [1]: 0.004 µM
clearance [18]: 221 mL/min/kg
solubility thermodynamic at 16 h [2]: > 1000 µM
IC50 [12]: 0.08 µM
solubility thermodynamic at 16 h [3]: 135 µM (≈ 69.7 µg/mL)
IC50 [15]: 0.03 µM
IC50 [16]: 0.03 µM
logP [4]: 3.2

N#CCc1ccc(-n2cnc3cnc4cnc(-c5ccsc5)cc4c32)cc1
IC50 [1]: 0.05 µM
logP [4]: 3.9

Clc1cc2c(cn1)ncc1ncn(-c3ccc4nc[nH]c4c3)c12
IC50 [1]: > 10 µM

CC(CN1CCOCC1)Nc1nc2ccc(-n3cnc4cnc5cnc(-c6cccs6)cc5c43)cc2s1 (stereo not given)
IC50 [1]: 0.022 µM
clearance [18]: 40 mL/min/kg
solubility thermodynamic at 16 h [2]: 261 µM (≈ 138 µg/mL)
IC50 [12]: > 10 µM
remaining at 1 h, 5 µM [19]: 66%
solubility thermodynamic at 16 h [3]: 13 µM (≈ 6.86 µg/mL)
remaining at 4 h [20]: 68%
remaining at 1 h [21]: 86%
half-life at 5 µM [22]: < 3 min
dose excreted at 8 h [23]: 4%
IC50 [15]: 0.29 µM
IC50 [16]: 0.28 µM
fraction unbound at 4 h, 5 µM [17]: < 0.01
logP [4]: 5.1
dose excreted [24]: 0.63%
dose excreted [25]: 0.63%
dose excreted at 8 h [26]: 1%

Cc1ccc(-c2cc3c(cn2)ncc2ncn(-c4ccc5nc[nH]c5c4)c23)cc1
IC50 [1]: 1.3 µM
